# Results from article PMC4322771 (Biopolymers, 2008).
# Ends that are not written are not given here.
# Columns and labels:
# [1] = molecular target: murine CBP KIX domain (CBP(586–672)) (Mus musculus, UniProt P45481); assay: Fluorescence polarization binding to CBP KIX domain
# Summary of the method: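 Test compounds carried a fluorescein label at the amino terminus and were held at a constant concentration. Each was incubated at 25°C with increasing concentrations of exogenously expressed murine CBP KIX domain (residues 586–672). Fluorescence polarization was read at each protein concentration. Dissociation constants were obtained by Levenberg-Marquardt least-squares fitting of the binding data.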
# [2] = tested on: Gal4(1–148)+KBP 2.20-mediated transcription; assay: Competitive inhibition, firefly luciferase reporter assay in HeLa cells; assay type: cell-based; settings: 0 → 20 μM, activity measured 40 h after compound addition
# murine CBP KIX domain (CBP(586–672)), sequence (P45481 586-672): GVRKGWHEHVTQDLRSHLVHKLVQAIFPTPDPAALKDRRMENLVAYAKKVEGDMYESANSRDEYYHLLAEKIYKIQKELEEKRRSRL
Substance,Fold lower dissociation constant for the KIX domain relative to KBP 1.66 [1],Inhibitory activity on KBP 2.20-mediated transcription (in words) [2]
SWAVYELLFGS-NH2 (C-terminus assumed) [KBP 2.20],~ 3 fold,little or no inhibitory activity
SRAVRELLFGS,,no impact
